Test results: ChEMBL document CHEMBL1152214, “Synthesis and immunostimulatory properties of the phosphorothioate analogues of cdiGMP” (Bioorg Med Chem Lett, 2008)
Active and inactive are the calls of the source.

How the values were obtained:
Assay type in all cases: functional, organism-based
Mus musculus [1] = organism: Mus musculus; experiment: Induction of IL-3 secretion in C57BL/6 mouse
Outline: (§1)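 Mice dosed by intranasal instillation and killed after 24 h; bronchoalveolar lavage collected five times with PBS plus 3 mM EDTA; lavage fluid measured for a panel of 21 chemokines and cytokines.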

Mus musculus [2] = organism: Mus musculus; experiment: Induction of IFN-gamma secretion in C57BL/6 mouse; outline: as §1
Mus musculus [3] = organism: Mus musculus; experiment: Induction of VEGF secretion in C57BL/6 mouse; outline: as §1
Mus musculus [4] = organism: Mus musculus; experiment: Induction of RNATES secretion in C57BL/6 mouse; outline: as §1
Mus musculus [5] = organism: Mus musculus; experiment: Induction of IL-1alpha secretion in C57BL/6 mouse; outline: as §1
Mus musculus [6] = organism: Mus musculus; experiment: Induction of IL-2 secretion in C57BL/6 mouse; outline: as §1
Mus musculus [7] = organism: Mus musculus; experiment: Induction of KC secretion in C57BL/6 mouse; outline: as §1
Mus musculus [8] = organism: Mus musculus; experiment: Immunostimulatory activity in C57BL/6 mouse assessed as recruitment of inflammatory cells into bronchoalveolar spaces; conditions: Lung
Outline: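 Compound given to mice by intranasal instillation; animals killed 24 h later and lungs lavaged five times with PBS containing 3 mM EDTA; total and differential inflammatory cell counts determined in the bronchoalveolar lavage.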

Mus musculus [9] = organism: Mus musculus; experiment: Induction of TNFalpha secretion in C57BL/6 mouse; outline: as §1
Mus musculus [10] = organism: Mus musculus; experiment: Induction of IL-4 secretion in C57BL/6 mouse; outline: as §1
Mus musculus [11] = organism: Mus musculus; experiment: Induction of IL-5 secretion in C57BL/6 mouse; outline: as §1
Mus musculus [12] = organism: Mus musculus; experiment: Induction of IL-6 secretion in C57BL/6 mouse; outline: as §1
Mus musculus [13] = organism: Mus musculus; experiment: Induction of MCP-1 secretion in C57BL/6 mouse; outline: as §1
Mus musculus [14] = organism: Mus musculus; experiment: Induction of GM-CSF secretion in C57BL/6 mouse; outline: as §1
Mus musculus [15] = organism: Mus musculus; experiment: Induction of MIP-1beta secretion in C57BL/6 mouse; outline: as §1
Mus musculus [16] = organism: Mus musculus; experiment: Induction of IL-9 secretion in C57BL/6 mouse; outline: as §1
Mus musculus [17] = organism: Mus musculus; experiment: Induction of IL-17 secretion in C57BL/6 mouse; outline: as §1
Mus musculus [18] = organism: Mus musculus; experiment: Induction of IL1-beta secretion in C57BL/6 mouse; outline: as §1
Mus musculus [19] = organism: Mus musculus; experiment: Induction of IL-13 secretion in C57BL/6 mouse; outline: as §1
Mus musculus [20] = organism: Mus musculus; experiment: Induction of IL-12(p40) secretion in C57BL/6 mouse; outline: as §1
Mus musculus [21] = organism: Mus musculus; experiment: Induction of IL-10 secretion in C57BL/6 mouse; outline: as §1

Measured: Activity

Nc1nc2ncn([C@@H]3O[C@@H]4COP(=O)(O)O[C@@H]5[C@H](O)[C@@H](n6cnc7nc(N)[nH]c(=O)c76)O[C@H]5COP(=O)(O)O[C@H]4[C@H]3O)c2c(=O)[nH]1
active: Mus musculus [4] Dose-dependent effect | Mus musculus [7] Dose-dependent effect | Mus musculus [8] Dose-dependent effect | Mus musculus [9] Dose-dependent effect | Mus musculus [12] Dose-dependent effect | Mus musculus [13] Dose-dependent effect | Mus musculus [15] Dose-dependent effect | Mus musculus [18] Dose-dependent effect | Mus musculus [20] Dose-dependent effect
inactive: all other assays above
